Published values of several laboratories.
Compare with care: the assays were run in different laboratories.
Target: Serine/threonine-protein kinase Nek3 (NEK3, Homo sapiens, UniProt P51956)
One construct used (P51956 1-506): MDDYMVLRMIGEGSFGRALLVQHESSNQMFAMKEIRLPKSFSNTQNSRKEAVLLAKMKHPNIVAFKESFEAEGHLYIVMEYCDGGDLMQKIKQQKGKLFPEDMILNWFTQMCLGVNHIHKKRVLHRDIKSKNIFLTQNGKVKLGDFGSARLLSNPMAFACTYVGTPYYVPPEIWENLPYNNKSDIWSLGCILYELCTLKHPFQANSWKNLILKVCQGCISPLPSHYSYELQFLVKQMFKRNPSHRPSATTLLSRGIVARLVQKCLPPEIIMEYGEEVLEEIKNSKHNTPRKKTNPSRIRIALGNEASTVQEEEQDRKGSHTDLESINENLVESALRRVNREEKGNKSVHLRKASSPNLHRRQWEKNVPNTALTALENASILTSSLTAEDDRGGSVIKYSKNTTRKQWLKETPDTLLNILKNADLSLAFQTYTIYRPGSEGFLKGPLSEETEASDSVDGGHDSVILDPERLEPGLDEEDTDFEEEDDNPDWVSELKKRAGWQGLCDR

Compound	read-out	action	technique	tested at	quantity	result
CCCCN(CCCC)C(=O)CN1C[C@@H](c2cc(OC)c3c(c2)OCO3)[C@H](C(=O)O)[C@H]1CC(C)(C)CCC	cell-free assay	–	competition with immobilised ligand	1 µM	remaining binding	72.9%
Cc1sc(C(=O)NC2COC2)cc1-n1cc(NC(=O)Nc2c(F)cccc2Cl)cn1	enzyme activity	inhibitor	–	10 µM	remaining activity	87.5%
O=C1Nc2ccc(Cl)cc2C1=Cc1cc(Cl)c(O)c(Cl)c1	cell-free assay	–	–	0.5 µM	remaining signal	94%
CCCS(=O)(=O)Nc1ccc(F)c(C(=O)c2c[nH]c3ncc(-c4ccc(Cl)cc4)cc23)c1F	enzyme activity	inhibitor	–	1 µM	inhibition	< 10%
CC(C)(C)c1nc(-c2cccc(NS(=O)(=O)c3c(F)cccc3F)c2F)c(-c2ccnc(N)n2)s1	enzyme activity	inhibitor	radiometric	1 µM	remaining activity	85%
O=C1NC(=O)c2cc(Nc3ccc(F)cc3)c(Nc3ccc(F)cc3)cc21	cell-free assay	–	–	0.5 µM	remaining signal	99.1%
CCCCNc1ncc2c(-c3ccc(F)cc3)nn(C[C@H]3CC[C@H](N)CC3)c2n1	target engagement in cells	inhibitor	chemoproteomics	20 mM	inhibition	10.1%
CS(=O)(=O)N1CCCC(NC(=O)[C@H](CCC2CCCCC2)NC(=O)c2ccc(CNC(=O)c3cnc4ccccn34)cc2)C1 (stereo partly drawn)	cell-free assay	–	competition with immobilised ligand	0.1 µM	remaining binding	100%
Cc1cnc(NC2CCOCC2)nc1-n1cnc(C(=O)NC(CN)c2cc(F)cc(Cl)c2)c1 (stereo not drawn)	enzyme activity	inhibitor	radiometric	1 µM	remaining activity	65%
Cc1cc(NC(=O)c2cccc3cc(-c4cccc5[nH]nc(N)c45)ccc23)ccc1F	enzyme activity	inhibitor	–	0.1 µM	activity vs control	83%
CN1CC(Oc2cnc(C#N)cc2-c2ccn3nc(NC(=O)C4CC4)cc3c2)C1	enzyme activity	inhibitor	–	1 µM	inhibition	12%
Cn1cnc(Br)c1C1=CN(c2ncnc3[nH]cnc23)CCS1	enzyme activity	inhibitor	radiometric	50 nM	inhibition	14.7%
CNC(=O)c1ccc(Nc2ncc(C(F)(F)F)c(NCc3nccnc3N(C)S(C)(=O)=O)n2)cc1	cell-free assay	–	competition with immobilised ligand	0.1 µM	remaining binding	100%
Cc1ccc(C(=O)Nc2ccc(CN3CCN(C)CC3)c(C(F)(F)F)c2)cc1C#Cc1cnc2cccnn12	enzyme activity	inhibitor	–	23.5 nM	remaining activity	86%
C[C@H](NC(=O)c1cnc2n1[C@](C)(Cc1ccc(C#N)cc1)C(=O)N2c1cc(Cl)c(F)c(Cl)c1)C(=O)NC1(c2ccccn2)CC1	cell-free assay	–	competition with immobilised ligand	1 µM	remaining binding	100%
N#CCCc1ccc2c(c1)-c1[nH]c3ccc([N+](=O)[O-])cc3c1CC(=O)N2	cell-free assay	–	–	0.5 µM	remaining signal	104%
Cn1nc(C(=O)NCc2ccc(C(=O)O)cc2)cc1-c1ccc2[nH]ccc2c1	cell-free assay	–	competition with immobilised ligand	0.1 µM	remaining binding	100%
CCCOc1ccc(OC)c(F)c1C(=O)c1ccc(C(=O)N[C@@H]2CNC[C@H]2NC(=O)c2ccc3[nH]ncc3c2)cc1	enzyme activity	inhibitor	–	10 µM	remaining activity	101%
